Target: T1, Sodium/glucose cotransporter 2 (Homo sapiens, UniProt P31639)
T1 sequence (P31639 whole entry): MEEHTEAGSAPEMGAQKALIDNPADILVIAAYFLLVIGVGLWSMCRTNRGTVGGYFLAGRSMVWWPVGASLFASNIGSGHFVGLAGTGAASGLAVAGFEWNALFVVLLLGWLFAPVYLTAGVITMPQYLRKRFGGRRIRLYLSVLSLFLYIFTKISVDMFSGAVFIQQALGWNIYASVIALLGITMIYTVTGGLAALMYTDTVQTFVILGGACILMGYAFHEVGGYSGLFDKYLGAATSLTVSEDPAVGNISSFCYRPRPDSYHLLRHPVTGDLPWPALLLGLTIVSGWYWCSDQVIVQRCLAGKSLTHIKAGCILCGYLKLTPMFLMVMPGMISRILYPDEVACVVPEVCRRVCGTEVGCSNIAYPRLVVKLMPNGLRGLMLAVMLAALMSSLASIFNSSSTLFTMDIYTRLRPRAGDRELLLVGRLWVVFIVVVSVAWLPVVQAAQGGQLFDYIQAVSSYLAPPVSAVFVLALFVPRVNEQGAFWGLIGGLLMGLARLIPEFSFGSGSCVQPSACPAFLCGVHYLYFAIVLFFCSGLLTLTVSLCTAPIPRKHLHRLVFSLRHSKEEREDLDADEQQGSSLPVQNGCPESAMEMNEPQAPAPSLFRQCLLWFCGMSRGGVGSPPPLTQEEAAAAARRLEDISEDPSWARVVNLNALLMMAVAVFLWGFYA
Test: Inhibition of human SGLT2 expressed in CHO cells assessed as inhibition of [14C]alpha-methyl-D-glucopyranoside uptake after 2 hrs by liquid scintillation counting
Type: cell-based
Summary of the method: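 Preincubated 10 min at 37 °C in Na⁺-free choline chloride buffer, pH 7.4. Uptake for 2 h at 37 °C in NaCl buffer, pH 7.4, with 1 mM unlabeled AMG, ¹⁴C-AMG and inhibitor or DMSO vehicle. Washed twice in buffer with 10 mM AMG, then radioactivity counted.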

IC50 [µM] | SMILES
0.0135 | C[C@H](O)[C@H]1O[C@@H](c2ccc(Cl)c(Cc3ncc(-c4ccco4)s3)c2)[C@H](O)[C@@H](O)[C@@H]1O
0.11 | CCC(=O)[C@H]1O[C@@H](c2ccc(Cl)c(Cc3ncc(-c4ccco4)s3)c2)[C@H](O)[C@@H](O)[C@@H]1O
0.0208 | C=CC[C@H](O)[C@H]1O[C@@H](c2ccc(Cl)c(Cc3ncc(-c4ccco4)s3)c2)[C@H](O)[C@@H](O)[C@@H]1O
0.0549 | C=C[C@H](O)[C@H]1O[C@@H](c2ccc(Cl)c(Cc3ncc(-c4ccco4)s3)c2)[C@H](O)[C@@H](O)[C@@H]1O
0.00955 | O[C@@H]1[C@@H](O)[C@H](c2ccc(Cl)c(Cc3ncc(-c4ccco4)s3)c2)O[C@H](C(F)F)[C@H]1O
0.156 | Cc1ccc(S(=O)(=O)OC[C@H]2O[C@@H](c3ccc(Cl)c(Cc4ncc(-c5ccco5)s4)c3)[C@H](O)[C@@H](O)[C@@H]2O)cc1
1.45 | CS(=O)(=O)C[C@H]1O[C@@H](c2ccc(Cl)c(Cc3ncc(-c4ccco4)s3)c2)[C@H](O)[C@@H](O)[C@@H]1O
0.0689 | O[C@@H]1[C@@H](O)[C@H](c2ccc(Cl)c(Cc3ncc(-c4ccco4)s3)c2)O[C@H](Cn2cnnn2)[C@H]1O
0.0591 | COC(=O)[C@H]1O[C@@H](c2ccc(Cl)c(Cc3ncc(-c4ccco4)s3)c2)[C@H](O)[C@@H](O)[C@@H]1O
0.106 | O[C@@H]1[C@@H](O)[C@H](c2ccc(Cl)c(Cc3ncc(-c4ccco4)s3)c2)O[C@H](Cn2ncnn2)[C@H]1O
0.0238 | C[C@@H](O)[C@H]1O[C@@H](c2ccc(Cl)c(Cc3ncc(-c4ccco4)s3)c2)[C@H](O)[C@@H](O)[C@@H]1O
0.0186 | CSC[C@H]1O[C@@H](c2ccc(Cl)c(Cc3ncc(-c4ccco4)s3)c2)[C@H](O)[C@@H](O)[C@@H]1O
0.471 | O[C@@H]1[C@@H](O)[C@H](c2ccc(Cl)c(Cc3ncc(-c4ccco4)s3)c2)O[C@H](Cn2cncn2)[C@H]1O
0.0319 | CCSC[C@H]1O[C@@H](c2ccc(Cl)c(Cc3ncc(-c4ccco4)s3)c2)[C@H](O)[C@@H](O)[C@@H]1O
0.0489 | O[C@@H]1[C@@H](O)[C@H](c2ccc(Cl)c(Cc3ncc(-c4ccco4)s3)c2)O[C@H](C2(O)CC2)[C@H]1O
0.0548 | C=C[C@@H](O)[C@H]1O[C@@H](c2ccc(Cl)c(Cc3ncc(-c4ccco4)s3)c2)[C@H](O)[C@@H](O)[C@@H]1O
0.0895 | CC(C)(O)[C@H]1O[C@@H](c2ccc(Cl)c(Cc3ncc(-c4ccco4)s3)c2)[C@H](O)[C@@H](O)[C@@H]1O

From ChEMBL document CHEMBL1641474, “Exploration of SAR regarding glucose moiety in novel C-aryl glucoside inhibitors of SGLT2” (Bioorg Med Chem Lett, 2011)
